Hits are enriched below; roughly 3% of the tested compounds scored in any of these assays.
MC4R antag cAMP = blocks human MC4R cAMP signaling; MC4R-expressing cells, MTII-stimulated cAMP, LANCE TR-FRET; inhibition, % at 6.5 µM; hit rate 0.48% among 360,000; AID 540295;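 active = inhibition above its plate's cutoff, the mean of tested wells on that plate plus 3 SD, cut at about 29% in these data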;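 note: 0% = Melanotan II alone and 100% = Melanotan II plus saturating MCL0020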
Target sequence (P32245 whole entry, looked up): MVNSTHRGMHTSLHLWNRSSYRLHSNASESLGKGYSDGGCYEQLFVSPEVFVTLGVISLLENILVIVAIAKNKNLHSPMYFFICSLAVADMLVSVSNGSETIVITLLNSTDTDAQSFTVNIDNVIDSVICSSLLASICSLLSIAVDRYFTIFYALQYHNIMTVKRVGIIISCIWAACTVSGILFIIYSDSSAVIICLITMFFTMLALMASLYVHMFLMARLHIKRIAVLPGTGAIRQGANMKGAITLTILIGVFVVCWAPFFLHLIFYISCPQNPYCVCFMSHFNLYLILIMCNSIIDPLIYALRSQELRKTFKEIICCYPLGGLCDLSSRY
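System – human MC4R-expressing U2OS cells · Also added – Melanotan II · Dosing – one concentration, 6.5 µM nominal · Timing – 30-min compound, 1-h challenge, 1-h detection, room temperature · Measured by – Eu-cAMP/anti-cAMP TR-FRET, emission 671 nm · Replicates – singlicate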
PfG6PD inh = PfG6PD (Plasmodium falciparum) enzyme inhibition. PfGluPho enzyme, NADPH resazurin-diaphorase fluorescence. inhibition, % at 20 µM. hit rate 0.78% among 350,000;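 active = inhibition reaching at least a set limit at 20 µM in the primary screen, cut at about 59% in these data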;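 note: 0% = DMSO wells with substrate and 100% = DMSO wells lacking glucose-6-phosphate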
ABHD5-PLIN5 inh = blocks binding of human ABHD5 to perilipin-5 | Split G. princeps luciferase complementation, luminescence, 4 h | hit rate 0.78% among 360,000 | inhibition, % at 4 µM | AID 602281;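 active = inhibition above the mean inhibition across every tested compound plus 3 SD, cut at about 22% in these data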;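 note: 0% = DMSO only wells and the 100% control is not disclosed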
Beta2AR agonist = activates human beta-2 adrenergic receptor causing internalization. P07550. Am2.2-beta2AR cells, FAP receptor internalization, flow cytometry. response, % (test concentration not listed). hit rate 0.43% among 340,000. AID 504454;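 active = response above a set limit, near 3 SD of response in nonfluorescent compounds, cut at about 42% in these data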
MC4R ag barr = human MC4R agonism via beta-arrestin; P32245; U2OS MC4R beta-arrestin complementation, luminescence; percent of melanotan II response, DMSO zero; activation, % at 8.9 µM; hit rate 0.98% among 360,000; AID 540308;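 active = activation above a per-plate cutoff, the mean activation of sample wells on that plate plus 3 SD, cut at about 8% in these data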
Numbers without * were called inactive; . = no result shown.

SMILES	MC4R antag cAMP	PfG6PD inh	ABHD5-PLIN5 inh	Beta2AR agonist	MC4R ag barr
CNC[C@@H](CC1CCCCC1)NC[C@H](CC(C)C)NCCc1cccc(C(F)(F)F)c1	3	-6	17	43*	6
CCC(C(=O)NCCN1CCOCC1)n1c2ccccc2c2nc(=O)cc(C)n21 (centres undefined)	2	0	-3	5	-4
CC(C)(C)c1ccc(OCCC(=O)Nc2ccc(N3CCOCC3)cc2N2CCOCC2)cc1	9	26	-6	4	8.6*
COc1ccc(C(=O)Nc2sc3c(c2C#N)CCN(C(C)=O)C3)cc1	10	37	3	-1	0
Cc1cc(C(=O)NCC(C)(C)N2CCOCC2)c(C)o1	6	-3	14	-3	1
O=C(O)c1ccc(-c2nc(-c3ccc(Cl)c(Cl)c3)cs2)cc1	31*	20	-1	5	-2
CC(=O)Oc1cccc(N2C(=O)c3ccc(C(=O)Nc4c[nH]c(=O)[nH]c4=O)cc3C2=O)c1	42*	2	-7	-8	0
C=CC[C@@H](CC(=O)N(CCO)Cc1ccccc1)C(=O)NC[C@H](OC(=O)[C@@H](CC=C)CC(=O)OC(C)(C)C)c1ccccc1	6	12	22*	-8	5
O=C(Nc1nccs1)c1ccc(Cl)c([N+](=O)[O-])c1	26	5	1	4	-1
COc1ccc(OC)c(Nc2nc(N)nc(CCl)n2)c1	10	-3	-3	9	9.2*
Cc1ccc(Nc2nc(N)nc(CCl)n2)c(C)c1	11	9	0	18	15*
CCOC(=O)c1c(C)n(-c2ccc(C)cc2)c2ccc(OCC(O)CN3CCN(C)CC3)cc12 (centres undefined)	7	7	22*	26	-2
O=C(COC(=O)c1cccc2ccccc12)Nc1ncc(C(F)(F)F)cc1Cl	-3	-17	7	6	8.7*
C=CS(=O)(=O)N(Cc1ccc(Cl)c(Cl)c1)C[C@@H](O)CO	4	14	3	2	-1
C(=C\c1ccccn1)/c1ccccn1	5	-3	-4	-1	0
COC(=O)c1ccc(COc2ccc(/C=C(\C#N)c3nc4ccccc4[nH]3)cc2OC)o1	18	-2	-2	43*	1
O=C1c2cccc3c([N+](=O)[O-])ccc(c23)C(=O)N1c1nccs1	-60	60*	11	3	-6
O=C1c2ccccc2C(=O)N1c1nccs1	-7	-6	7	1	-1
CC1CCc2c(sc3ncn(N)c(=N)c23)C1 (centres undefined)	14	-5	3	0	1
COc1ccc(-c2cnc3c(NC(C)=O)cc(-c4cccc(C(=O)N(C)C)c4)cn23)cc1OC	4	.	0	.	3
CCN1C(=O)[C@H]2[C@@H](c3ccc(C(F)(F)F)cc3)N[C@]3(CCCN(Cc4ccc(F)cc4)C3=O)[C@H]2C1=O	18	2	-9	.	0
CC[n+]1c(/C=C2\C=C(C)CC(C)C2)sc2ccccc21 (centres undefined)	10	49	10	3	1
COc1ccc(N=C2S/C(=C\c3ccc(N4CCOCC4)o3)C(=O)N2CCc2c[nH]c3ccccc23)cc1	14	.	72*	-499	3
CCCCC(=O)N1C/C=C\[C@H](c2ccc(OC)cc2)N(Cc2ccc(F)cc2)C(=O)[C@@H]1C	-2	14	2	-1	0
Cc1cccc(CN2C(=O)N/C(=C/c3ccc(C)s3)C2=O)c1	-15	3	-4	-11	9.2*
SMILES	MC4R antag cAMP	PfG6PD inh	ABHD5-PLIN5 inh	Beta2AR agonist	MC4R ag barr
O=C(NCc1ccc2c(c1)OCO2)C(=O)NCC(c1ccco1)N1CCN(c2ccccc2)CC1 (centres undefined)	3	0	1	6	-2
CCOCCCn1c(SCC(=O)NCc2ccco2)nc2c(sc3ccccc32)c1=O	20	-4	3	6	9.4*
O=C(COc1ccccc1)OCc1cc(-c2ccco2)on1	-1	3	7	-1	1
CCC(C)(C)n1nnnc1CN(Cc1ccco1)Cc1cc2cc3c(cc2[nH]c1=O)OCO3	-6	0	23*	0	-1
c1ccc(CNc2nc(NCc3ccccc3)c3ccccc3n2)cc1	4	10	11	72*	8.6*
O=C(Nc1cc(C(F)(F)F)cc(C(F)(F)F)c1)c1ccc(Cn2cc(C(F)(F)F)ccc2=O)cc1	3	19	-1	14	8.4*
CCSc1nnc(NC(=O)CSc2nnc(C)c(=O)n2N)s1	-2	17	6	-6	-5
COc1ccc(-c2nn(-c3ccccc3)cc2/C=C/C(=O)N2CCN(c3ccccn3)CC2)cc1	0	8	1	55*	-1
